According to ChEMBL document CHEMBL3400032 (Bioorg Med Chem, 2015):

What was measured:
[1] = Drug metabolism in Sprague-Dawley rat liver S9 fraction assessed as 2-(3-aminopiperidin-1-yl)-3-(2-chlorobenzyl)-5-methyl-4-oxo-4,5-dihydro-3H-imidazo[4,5-c]quinoline-8-carboxylic acid formation at 1 uM after 30 mins by HPLC/MS/MS analysis relative to control; assay type: ADME, subcellular; settings: s9, 0.5 h
Summary of the method: (§1)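 Test compound at 1 µM final, incubated 30 min at 37 °C in serum, or in S9 mix (50 mM potassium phosphate pH 7.4, 3 mM NADPH, 1 mg protein/mL pooled male SD rat or human liver S9). Preincubated 5 min at 37 °C, compound added in acetonitrile–water (1:1), stopped with ice-cold acetonitrile, centrifuged, filtered, parent and carboxylate hydrolysate quantified by HPLC-MS/MS.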

Serum [2] = assay: Drug metabolism in human serum assessed as 2-(3-aminopiperidin-1-yl)-3-(2-chlorobenzyl)-5-methyl-4-oxo-4,5-dihydro-3H-imidazo[4,5-c]quinoline-8-carboxylic acid formation at 1 uM after 30 mins by HPLC/MS/MS analysis relative to control; assay type: ADME, cell-free; settings: 0.5 h; summary of the method: as §1
[3] = Drug metabolism in human liver S9 fraction assessed as compound remaining at 1 uM after 30 mins by HPLC/MS/MS analysis relative to control; assay type: ADME, subcellular; settings: read-out: Stability; summary of the method: as §1
[4] = Drug metabolism in Sprague-Dawley rat liver S9 fraction assessed as compound remaining at 1 uM after 30 mins by HPLC/MS/MS analysis relative to control; assay type: ADME, subcellular; settings: read-out: Stability; summary of the method: as §1
[5] = Permeability of the compound at pH 7.4 by PAMPA; assay type: ADME; settings: read-out: permeability
[6] = Drug metabolism in human serum assessed as compound remaining at 1 uM after 30 mins by HPLC/MS/MS analysis relative to control; assay type: ADME, cell-free; settings: read-out: Stability; summary of the method: as §1
[7] = Drug metabolism in human liver S9 fraction assessed as 2-(3-aminopiperidin-1-yl)-3-(2-chlorobenzyl)-5-methyl-4-oxo-4,5-dihydro-3H-imidazo[4,5-c]quinoline-8-carboxylic acid formation at 1 uM after 30 mins by HPLC/MS/MS analysis relative to control; assay type: ADME, subcellular; settings: s9, 0.5 h; summary of the method: as §1
[8] = Drug metabolism in rat serum assessed as compound remaining at 1 uM after 30 mins by HPLC/MS/MS analysis relative to control; assay type: ADME, cell-free; settings: read-out: Stability; summary of the method: as §1
Serum [9] = assay: Drug metabolism in rat serum assessed as 2-(3-aminopiperidin-1-yl)-3-(2-chlorobenzyl)-5-methyl-4-oxo-4,5-dihydro-3H-imidazo[4,5-c]quinoline-8-carboxylic acid formation at 1 uM after 30 mins by HPLC/MS/MS analysis relative to control; assay type: ADME, cell-free; settings: 0.5 h; summary of the method: as §1
[10] = Permeability of the compound at pH 5 by PAMPA; assay type: ADME; settings: read-out: permeability
[11] = Solubility of the compound at pH 2.5; assay type: physicochemical; settings: buffer
Rattus norvegicus [12] = assay: Oral bioavailability in rat assessed as 2-(3-aminopiperidin-1-yl)-3-(2-chloro-5-fluorobenzyl)-5-methyl-4-oxo-4,5-dihydro-3H-imidazo[4,5-c]quinoline-8-carboxylic acid level at 10 mg/kg; assay type: ADME, organism-based; settings: in vivo
Rattus norvegicus [13] = assay: Cmax in rat assessed as 2-(3-aminopiperidin-1-yl)-3-(2-chloro-5-fluorobenzyl)-5-methyl-4-oxo-4,5-dihydro-3H-imidazo[4,5-c]quinoline-8-carboxylic acid level at 10 mg/kg, po; assay type: ADME, organism-based; parameters: dose 10 mg/kg, route oral; settings: in vivo
Dipeptidyl peptidase 4 = Dipeptidyl peptidase 4 (Homo sapiens, UniProt P27487); assay: Inhibition of human DPP4
Sequence of Dipeptidyl peptidase 4 (P27487 whole entry): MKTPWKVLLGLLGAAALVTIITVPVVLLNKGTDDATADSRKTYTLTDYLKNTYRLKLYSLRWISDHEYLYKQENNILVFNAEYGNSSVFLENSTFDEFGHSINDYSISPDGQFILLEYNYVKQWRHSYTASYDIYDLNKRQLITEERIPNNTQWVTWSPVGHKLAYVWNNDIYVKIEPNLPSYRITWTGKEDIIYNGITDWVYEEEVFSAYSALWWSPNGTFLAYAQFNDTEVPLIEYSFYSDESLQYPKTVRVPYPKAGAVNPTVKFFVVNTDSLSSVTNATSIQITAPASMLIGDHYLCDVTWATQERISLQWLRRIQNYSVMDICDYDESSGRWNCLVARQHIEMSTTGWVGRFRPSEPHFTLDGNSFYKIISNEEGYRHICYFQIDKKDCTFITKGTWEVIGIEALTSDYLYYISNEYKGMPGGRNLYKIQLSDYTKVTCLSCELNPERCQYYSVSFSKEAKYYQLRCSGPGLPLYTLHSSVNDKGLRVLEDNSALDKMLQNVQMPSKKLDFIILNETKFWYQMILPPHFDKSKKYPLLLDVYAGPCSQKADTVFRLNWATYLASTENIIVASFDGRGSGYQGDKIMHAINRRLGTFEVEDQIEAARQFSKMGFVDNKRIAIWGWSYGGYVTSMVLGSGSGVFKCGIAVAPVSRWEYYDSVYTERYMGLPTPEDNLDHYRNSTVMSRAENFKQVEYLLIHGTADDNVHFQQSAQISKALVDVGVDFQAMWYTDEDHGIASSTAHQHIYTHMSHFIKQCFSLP

[14] = Solubility of the compound at pH 5.5; assay type: physicochemical; settings: buffer
Rattus norvegicus [15] = assay: Tmax in rat assessed as 2-(3-aminopiperidin-1-yl)-3-(2-chloro-5-fluorobenzyl)-5-methyl-4-oxo-4,5-dihydro-3H-imidazo[4,5-c]quinoline-8-carboxylic acid level at 10 mg/kg, po; assay type: ADME, organism-based; parameters: dose 10 mg/kg, route oral; settings: in vivo
[16] = Solubility of the compound at pH 7.4; assay type: physicochemical; settings: buffer
Rattus norvegicus [17] = assay: AUC in rat assessed as 2-(3-aminopiperidin-1-yl)-3-(2-chloro-5-fluorobenzyl)-5-methyl-4-oxo-4,5-dihydro-3H-imidazo[4,5-c]quinoline-8-carboxylic acid level at 10 mg/kg, po; assay type: ADME, organism-based, Plasma; parameters: dose 10 mg/kg, route oral; settings: in vivo
[18] = Half life in rat at 1 mg/kg, iv; assay type: ADME, organism-based; parameters: dose 1 mg/kg, route intravenous; settings: in vivo
[19] = AUC in rat at 1 mg/kg, iv; assay type: ADME, organism-based; parameters: dose 1 mg/kg, route intravenous; settings: plasma
Liver microsome [20] = assay: Clearance in human liver microsomes assessed per mg protein
Liver microsome [21] = assay: Clearance in Sprague-Dawley rat liver microsomes assessed per mg protein
[22] = Volume of distribution at steady state in rat at 1 mg/kg, iv; assay type: ADME, organism-based; parameters: dose 1 mg/kg, route intravenous; settings: in vivo, read-out: Vdss
[23] = Clearance in rat at 1 mg/kg, iv; assay type: ADME, organism-based; parameters: dose 1 mg/kg, route intravenous; settings: in vivo
Rattus norvegicus [24] = assay: Oral bioavailability in rat assessed as 2-(3-aminopiperidin-1-yl)-3-(2-chlorobenzyl)-5-methyl-4-oxo-4,5-dihydro-3H-imidazo[4,5-c]quinoline-8-carboxylic acid level at 10 mg/kg; assay type: ADME, organism-based; settings: in vivo
Rattus norvegicus [25] = assay: AUC in rat assessed as 2-(3-aminopiperidin-1-yl)-3-(2-chlorobenzyl)-5-methyl-4-oxo-4,5-dihydro-3H-imidazo[4,5-c]quinoline-7-carboxylic acid level at 20 mg/kg, po; assay type: ADME, organism-based, Plasma; parameters: dose 20 mg/kg, route oral; settings: in vivo
Rattus norvegicus [26] = assay: Cmax in rat assessed as 2-(3-aminopiperidin-1-yl)-3-(2-chlorobenzyl)-5-methyl-4-oxo-4,5-dihydro-3H-imidazo[4,5-c]quinoline-7-carboxylic acid level at 20 mg/kg, po; assay type: ADME, organism-based; parameters: dose 20 mg/kg, route oral; settings: in vivo
[27] = Drug metabolism in human liver S9 fraction assessed as metabolite 3 formation at 1 uM after 30 mins by HPLC/MS/MS analysis relative to control; assay type: ADME, subcellular; settings: s9, 0.5 h; summary of the method: as §1
Serum [28] = assay: Drug metabolism in rat serum assessed as 2-(3-aminopiperidin-1-yl)-3-(2-chlorobenzyl)-5-methyl-4-oxo-4,5-dihydro-3H-imidazo[4,5-c]quinoline-7-carboxylic acid formation at 1 uM after 30 mins by HPLC/MS/MS analysis relative to control; assay type: ADME, cell-free; settings: 0.5 h; summary of the method: as §1
[29] = Drug metabolism in Sprague-Dawley rat liver S9 fraction assessed as 2-(3-aminopiperidin-1-yl)-3-(2-chlorobenzyl)-5-methyl-4-oxo-4,5-dihydro-3H-imidazo[4,5-c]quinoline-7-carboxylic acid formation at 1 uM after 30 mins by HPLC/MS/MS analysis relative to control; assay type: ADME, subcellular; settings: s9, 0.5 h; summary of the method: as §1
Rattus norvegicus [30] = assay: Oral bioavailability in rat assessed as 2-(3-aminopiperidin-1-yl)-3-(2-chlorobenzyl)-5-methyl-4-oxo-4,5-dihydro-3H-imidazo[4,5-c]quinoline-7-carboxylic acid level at 20 mg/kg; assay type: ADME, organism-based; settings: in vivo
Rattus norvegicus [31] = assay: Tmax in rat assessed as 2-(3-aminopiperidin-1-yl)-3-(2-chlorobenzyl)-5-methyl-4-oxo-4,5-dihydro-3H-imidazo[4,5-c]quinoline-7-carboxylic acid level at 20 mg/kg, po; assay type: ADME, organism-based; parameters: dose 20 mg/kg, route oral; settings: in vivo
Serum [32] = assay: Drug metabolism in human serum assessed as 2-(3-aminopiperidin-1-yl)-3-(2-chlorobenzyl)-5-methyl-4-oxo-4,5-dihydro-3H-imidazo[4,5-c]quinoline-7-carboxylic acid formation at 1 uM after 30 mins by HPLC/MS/MS analysis relative to control; assay type: ADME, cell-free; settings: 0.5 h; summary of the method: as §1
[33] = AUC in rat at 1.5 mg/kg, iv; assay type: ADME, organism-based; parameters: dose 1.5 mg/kg, route intravenous; settings: plasma
[34] = Clearance in rat at 1.5 mg/kg, iv; assay type: ADME, organism-based; parameters: dose 1.5 mg/kg, route intravenous; settings: in vivo
[35] = Half life in rat at 1.5 mg/kg, iv; assay type: ADME, organism-based; parameters: dose 1.5 mg/kg, route intravenous; settings: in vivo
[36] = Volume of distribution at steady state in rat at 1.5 mg/kg, iv; assay type: ADME, organism-based; parameters: dose 1.5 mg/kg, route intravenous; settings: in vivo, read-out: Vdss

Row | Compound | Drug metabolism [1] | Drug metabolism (Serum [2]) | remaining at 0.5 h, 1 µM [3] [%] | remaining at 0.5 h, 1 µM [4] [%] | Papp [5] [×10⁻⁶ cm/s] | remaining at 0.5 h, 1 µM [6] [%] | Drug metabolism [7] | remaining at 0.5 h, 1 µM [8] [%] | Drug metabolism (Serum [9]) | Papp [10] [×10⁻⁶ cm/s] | further results
1 | CN(C)CCCOC(=O)c1ccc2c(c1)c1nc(N3CCC[C@@H](N)C3)n(Cc3ccccc3Cl)c1c(=O)n2C.Cl | metabolite_detected | metabolite_detected | > 99 | > 99 | < 0.1 | < 0.5 | metabolite_detected | 38 | metabolite_detected | < 0.1 | –
2 | Cl.Cn1c(=O)c2c(nc(N3CCC[C@@H](N)C3)n2Cc2ccccc2Cl)c2cc(C(=O)OCOC(=O)C(C)(C)C)ccc21 | metabolite_detected | metabolite_detected | < 0.5 | < 0.5 | 6.3 | 73 | metabolite_detected | 0.6 | metabolite_detected | 6.5 | –
3 | Cc1oc(=O)oc1COC(=O)c1ccc2c(c1)c1nc(N3CCC[C@@H](N)C3)n(Cc3cc(F)ccc3Cl)c1c(=O)n2C.Cl | – | – | 3.5 | 1 | 8.4 | < 0.5 | – | < 0.5 | – | 11 | solubility [11]: 25 µg/mL; F (Rattus norvegicus [12]): 11.7%; Cmax (Rattus norvegicus [13]): 14.8 ng/mL; IC50 (Dipeptidyl peptidase 4): 4.7 nM; solubility [14]: 2 µg/mL; Tmax (Rattus norvegicus [15]): 2 h; solubility [16]: < 1 µg/mL; AUC (Rattus norvegicus [17]): 72.7 ng·h/mL
4 | Cn1c(=O)c2c(nc(N3CCC[C@@H](N)C3)n2Cc2cc(F)ccc2Cl)c2cc(C(=O)O)ccc21 | – | – | – | – | – | – | – | – | – | – | half-life [18]: 1.3 h; AUC [19]: 75.3 ng·h/mL; CLH (Liver microsome [20]): < 10 µL/min/mg; CLH (Liver microsome [21]): < 10 µL/min/mg; Vd [22]: 7.1 L/kg; clearance [23]: 222 mL/min/kg
5 | COC(=O)c1ccc2c(c1)c1nc(N3CCC[C@@H](N)C3)n(Cc3ccccc3Cl)c1c(=O)n2C.Cl | metabolite_detected | metabolite_detected | > 99 | < 0.5 | 47.4 | 80 | metabolite_detected | 72 | metabolite_detected | 34.1 | F (Rattus norvegicus [24]): 2.4%
6 | Cc1oc(=O)oc1COC(=O)c1ccc2c3nc(N4CCC[C@@H](N)C4)n(Cc4ccccc4Cl)c3c(=O)n(C)c2c1.Cl | – | – | 17 | 1 | 14.2 | < 0.5 | – | < 0.5 | – | 12.5 | AUC (Rattus norvegicus [25]): 61.9 ng·h/mL; Cmax (Rattus norvegicus [26]): 81.7 ng/mL; solubility [11]: 54 µg/mL; Drug metabolism [27]: metabolite_detected; Drug metabolism (Serum [28]): metabolite_detected; solubility [14]: 2 µg/mL; Drug metabolism [29]: metabolite_detected; F (Rattus norvegicus [30]): 4%; solubility [16]: 2 µg/mL; Tmax (Rattus norvegicus [31]): 0.25 h; Drug metabolism (Serum [32]): metabolite_detected
7 | Cn1c(=O)c2c(nc(N3CCC[C@@H](N)C3)n2Cc2ccccc2Cl)c2cc(C(=O)O)ccc21 | – | – | – | – | < 0.1 | – | – | – | – | < 0.1 | AUC [33]: 188 ng·h/mL; CLH (Liver microsome [20]): < 10 µL/min/mg; CLH (Liver microsome [21]): < 10 µL/min/mg; clearance [34]: 132 mL/min/kg; half-life [35]: 1 h; Vd [36]: 2.9 L/kg
